Data: ChEMBL document CHEMBL1811802, “Synthesis and significant cytostatic activity of 7-hetaryl-7-deazaadenosines” (J Med Chem, 2011)
Active and inactive are the calls of the source. The calls are words filed in the database; no cut-off is given here.

What was measured:
[1] = system: DU-145; experiment: Metabolic stability in human DU145 cells assessed as sodium ((2R,3S,4R,5R)-5-(4-amino-7H-pyrrolo[2,3-d]pyrimidin-7-yl)-3,4-dihydroxytetrahydrofuran-2-yl)methyl hydrogenphosphate-NMP formation per million of cells at 10 uM after 6 hrs by LC/MS/MS analysis; format: ADME, cell-based; conditions: du-145, 6 h
In short: (§1)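 Du145 seeded at 60% confluence in MEM/10% FBS; next day exposed to 10 μM compound for 6 or 24 h. Cells trypsinized, extracted in 70% MeOH, dried, resuspended in 1 mM ammonium phosphate pH 8.5. Nucleoside, NMP and NTP quantified by ion-pairing (dimethylhexylamine) LC/MS/MS against untreated-cell-extract standard curves; pmol per million cells.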

[2] = system: DU-145; experiment: Metabolic stability in human DU145 cells assessed as sodium ((2R,3S,4R,5R)-5-(4-amino-7H-pyrrolo[2,3-d]pyrimidin-7-yl)-3,4-dihydroxytetrahydrofuran-2-yl)methyl hydrogentriphosphate-NTP formation per million of cells at 10 uM after 6 hrs by LC/MS/MS analysis; format: ADME, cell-based; conditions: du-145, 6 h; in short: as §1
[3] = system: A549; experiment: Cytostatic activity against human A549 cells after 5 days by SRB assay; format: functional; conditions: A549, 120 h
In short: (§2)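 Cells seeded per line density, overnight at 37 °C; day-zero plate TCA-fixed. 5-fold serial dilutions added, 5-day incubation; TCA fixation, 0.057% SRB in 1% acetic acid 30 min, dye dissolved in 10 mM Tris pH 10.5, A500. Growth relative to day-zero and untreated; GIC50 from sigmoidal dose–response fit; mean of two independent experiments.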

[4] = system: HCT-15; experiment: Cytostatic activity against human HCT15 cells after 5 days by SRB assay; format: functional; conditions: HCT-15, 120 h; in short: as §2
[5] = system: MT4; experiment: Cytostatic activity against human MT4 cells after 5 days by SRB assay; format: functional; conditions: MT4, 120 h
[6] = system: CCRF-CEM; experiment: Cytotoxicity against human CCRF-CEM cells after 3 days by XTT assay; format: functional, cell-based; conditions: 72 h
In short: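 Suspension-grown cell lines, 3-day compound incubation; viability read by XTT metabolic assay; IC50 averaged from four independent experiments.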

[7] = system: BV-173; experiment: Cytotoxicity against human BV173 cells after 3 days by MTT assay; format: functional, cell-based; conditions: BV-173, 72 h
[8] = system: L1210; experiment: Cytotoxicity against mouse L1210 cells after 3 days by MTT assay; format: functional, cell-based; conditions: L1210, 72 h
[9] = system: MCF7; experiment: Cytotoxicity against human MCF7 cells after 3 days by MTT assay; format: functional, cell-based; conditions: MCF7, 72 h
[10] = system: BT-549; experiment: Cytotoxicity against human BT549 cells after 3 days by MTT assay; format: functional, cell-based; conditions: BT-549, 72 h
[11] = system: MDA-MB-231; experiment: Cytotoxicity against human MDA-MB-231 cells after 3 days by MTT assay; format: functional, cell-based; conditions: MDA-MB-231, 72 h
[12] = Cytotoxicity against human U87MG cells after 3 days by MTT assay; format: functional, cell-based, U-87MG ATCC; conditions: U-87 MG, 72 h
[13] = system: CCRF-CEM; experiment: Cell cycle arrest in human CCRF-CEM cells assessed as accumulation at G2/M phase at 5 time GI50 using propidium iodide staining by flow cytometry; format: functional, cell-based
In short: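 CCRF-CEM seeded at 5 × 10^5 cells/ml, grown in RPMI 1640 with 10% FCS at 37 °C with 1× or 5× GIC50 of compound; vehicle controls harvested at same times. Cells ethanol-fixed, RNase-treated, stained with propidium iodide, flow cytometry at 488 nm; cell cycle phases scored.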

[14] = system: CCRF-CEM; experiment: Inhibition of DNA synthesis in human CCRF-CEM cells assessed as BrdU incorporation at 1 to 5 times GI50 after 1 hr by FACS analysis; format: functional, cell-based; conditions: in the assay text read “at 5 times GI50 after longer incubation” for “at 1 to 5 times GI50 after 1 hr”
In short: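 CCRF-CEM cultured as for cell cycle (1× or 5× GIC50), pulsed with 10 μM BrdU for 30 min before harvest. Ethanol-fixed, DNA denatured in 2 M HCl, anti-BrdU then FITC secondary antibody, propidium iodide/RNase counterstain, flow cytometry at 488 nm.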

[15] = Antitumor activity against mouse P388D1 cells xenografted in DBA/2 mouse assessed as increase of mean survival days at 75 mg/kg, ip qd administered as 2 cycles on day 1 to 3 and day 8 to 10; format: functional; conditions: route intraperitoneal
In short: (§3)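 P388D1 mouse leukemia cells, grown in RPMI with 10% FBS, were implanted ip at 10^5 cells per mouse on day 0 into female DBA/2 mice (18–22 g, SPF) and randomized 10 per group. Dosing was once daily ip in 50% PEG400/deionized water (pH 7.0) on days 1–3 and 8–10, with vehicle for controls. Deaths were recorded daily, and MST and %ILS were calculated.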

[16] = Antitumor activity against mouse P388D1 cells xenografted in DBA/2 mouse assessed as increase of lifespan at 75 mg/kg, ip qd administered as 2 cycles on day 1 to 3 and day 8 to 10; format: functional; conditions: route intraperitoneal; in short: as §3

Which Stability [1] does the source give for Nc1ncnc2c1c(-c1cccs1)cn2[C@@H]1O[C@H](CO)[C@@H](O)[C@H]1O here?
Its Stability is 5.04 pmol.

And the Stability [2]?
The Stability was 0.53 pmol.

And the GI50 [3]?
Its GI50 is 7 nM.

And the GI50 [4]?
Its GI50 is 11 nM.

And the GI50 [5]?
The GI50 was 35 nM.

What about the IC50 [6] of the same compound?
The IC50 was 50 nM.

And the IC50 [7]?
The IC50 was 105 nM.

And the IC50 [8]?
Its IC50 is 115 nM.

What about the IC50 [9] of the same compound?
The IC50 was 528 nM.

What about the IC50 [10] of the same compound?
The IC50 was 119 nM.

What about the IC50 [11] of the same compound?
The IC50 was 26 nM.

What about the IC50 [12] of the same compound?
The IC50 was over 10000 nM.

And the Activity [13]?
The Activity was “Active”.

And the inhibition [14]?
Its inhibition is “Active”.

What about the MSD [15] of the same compound?
Its MSD is 15.1 days.

What about the Activity [16] of the same compound?
Its Activity is 29%.
